FN deposition inh = fibronectin deposition inhibition; hit rate 0.086% among 350,000; inhibition, % at 12.6 µM; AID 743247; AH1F fibroblasts, Alexa488-fibronectin deposition fluorescence, overnight;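 active = mean inhibition across replicates of 30% or more, regardless of how many single replicates reach that level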;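 note: positive control wells lacked labelled fibronectin entirely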
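test system = AH1F fibroblasts assembling fluorescent fibronectin matrix | quantity = 10000 AH1F cells per well | buffer or medium = DMEM plus 2% serum, read in PBS | doses = single dose, pinned | incubation = 1 h cell attachment, overnight exposure to compound and label | detection = fluorescence at 485 nm excitation, 525 nm emission | read-out basis = inhibition from reduced deposited-fibronectin fluorescence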
rRNA inh HTS = inhibits bacterial ribosomal RNA function over humanized ribosomes | E. coli WT GFP vs humanized-ribosome RFP mutants, fluorescence, 24 h; hits give low values; DMSO median 0, no signal -100 | hit rate 1.6% among 350,000 | GFP signal change (wild-type ribosome), % (concentration not given with the values) | AID 720706;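 active = significant combined selectivity score with lowered wild-type GFP, culture density cut under 30%, mutant RFP and density less affected; inactive = any of these conditions unmet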
S100A4 inh HTS = S100A4-myosin IIA interaction inhibition; P26447; S100A4/TAMRA-MyoIIA peptide fluorescence polarization; inhibition, % at 10.7 µM; hit rate 0.14% among 360,000; AID 652163;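 active = mean inhibition of at least 70% across replicates, with every replicate also reaching that level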
Target sequence (P26447 whole entry, looked up): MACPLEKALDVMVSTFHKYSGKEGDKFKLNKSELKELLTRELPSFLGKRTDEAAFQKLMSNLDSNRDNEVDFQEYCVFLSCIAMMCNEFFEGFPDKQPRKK
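assay system = human S100A4 monomer with TAMRA-labelled myosin IIA peptide | also added = labelled myosin peptide probe, 5 nM | incubation = 5 min between mix addition and reading | control set = DMSO and TFP controls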
miR-122 sensor = miR-122 inhibition in Huh7 cells | hit rate 0.3% among 340,000 | Huh7 miR-122 Renilla luciferase sensor, 48 h; neutral wells = 0, positive control = 100 | AID 602342 | activation (reporter increase), % at 12.5 µM;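 active = mean replicate activation score at least 90 and every replicate individually at or above 90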;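 note: higher luciferase means less miR-122 activity so hits act as miR-122 inhibitors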
HIV Env fusion = inhibitors of HIV Env-mediated cell fusion; HeLa-JRFL Env/CEM21 cell fusion, luciferase; inhibition, % at 12.3 µM; hit rate 1.1% among 360,000; AID 651610;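 active = mean replicate inhibition score of at least 50 and every replicate individually at or above 50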;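 note: 0% = plate neutral controls and 100% = maraviroc near 300 nM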
Vif imaging = blocks HIV Vif function; HEK293T cells, Vif self-association by quenched fluorescence, imaging, 24 h; inhibition, % at 7.49 µM; AID 602346; hit rate 0.35% among 340,000; in the data active = inhibition above about 50%, passing the limit was not always enough
The depositor's hits bear a star; [ ] = another dose, or the depositor's remark. A selection: hits, their analogues and other compounds. The true share with any hit is near 2.6%.

`Cc1ccc(S(=O)(=O)N2[C@H](C(C)C)[C@H]3[C@H]4C(=O)N(c5ccccc5)C(=O)[C@H]4CC(=O)[C@H]3[C@@H]2c2ccccc2)cc1` gave FN deposition inh 2.3, rRNA inh HTS -0.8, S100A4 inh HTS -1.0, miR-122 sensor 6.0, HIV Env fusion 59.2* and Vif imaging -4.0.
`Cc1noc(C)c1NC(=O)Nc1cccc2c1O[C@@H](CN(C)S(=O)(=O)c1cccs1)[C@@H](C)CN([C@@H](C)CO)C2=O` gave FN deposition inh -1.7, rRNA inh HTS -0.5, S100A4 inh HTS 8.4 and miR-122 sensor 7.8[16.7 µM].
For CN(C)c1ccc(NC(=O)CSc2nc3ccccc3c(=O)n2C2CCCCC2)cc1 the results were FN deposition inh -3.2, miR-122 sensor -1.5, HIV Env fusion -29.6 and Vif imaging -4.9.
`CCCCOCCCNC(=O)C[C@@H]1C[C@@]2(C(=O)OC)CCCCC=C2N(Cc2ccco2)C1=O` gave FN deposition inh -3.9, rRNA inh HTS -2.9, S100A4 inh HTS -3.9 and HIV Env fusion 62.5*.
Screening O=C(C[C@@H]1C[C@H]2c3cc(NS(=O)(=O)c4ccc(F)cc4)ccc3O[C@H]2[C@H](CO)O1)NCc1ccc(-c2ccccc2)cc1 returned FN deposition inh 5.7, rRNA inh HTS 3.1, S100A4 inh HTS -0.6, miR-122 sensor 111.0*[16.7 µM] and HIV Env fusion -170.5[16.7 µM].
Screening COc1cc2oc3ccccc3c2cc1N(CC(=O)N(C)C)S(=O)(=O)c1ccc(C)cc1 returned miR-122 sensor -5.3 and Vif imaging -5.8.
`CCN(CC)CCNC(=O)C12CC3CC(CC(C3)C1)C2` gave miR-122 sensor 4.7 and Vif imaging -10.2.
Screening COCC(=O)N1CC2(CCN(C(=O)CN3CCOCC3)CC2)c2c([nH]c3cc(OC)ccc23)[C@H]1CO returned rRNA inh HTS 3.3.
For CC(C)NC(=O)Nc1cccc2c1O[C@@H](CN(C)C(=O)OC(C)(C)C)[C@@H](C)CN(C)C2=O the results were FN deposition inh -1.1 and rRNA inh HTS 3.1.
COc1ccc(Cl)cc1NC(=O)CNc1ccccc1CN(C)C1CCCCC1 was read as FN deposition inh 4.9, rRNA inh HTS -34.5*, S100A4 inh HTS -4.4, HIV Env fusion 24.5 and Vif imaging -0.6.
O=C1C=CC(=O)N1c1ccccc1N1C(=O)C=CC1=O was read as FN deposition inh 40.1*, rRNA inh HTS 36.1, S100A4 inh HTS -2.7, miR-122 sensor 30.9, HIV Env fusion -64.7 and Vif imaging 157.1*.
Screening C[C@H]1CN([C@@H](C)CO)C(=O)Cc2cc(NC(=O)CCN3CCOCC3)ccc2O[C@@H]1CN(C)Cc1ccc(Cl)c(Cl)c1 returned rRNA inh HTS -1.2, S100A4 inh HTS 2.7 and miR-122 sensor -2.6[16.7 µM].
Screening CCCNC(=O)N1CC2(CCN(Cc3cccc(OC)c3)CC2)c2c([nH]c3cc(OC)ccc23)[C@@H]1CO returned rRNA inh HTS -0.3.
CCC(C)[C@H](NC(=O)N1CCn2c1nc1ccccc12)C(=O)NCCc1ccc(OC)c(OC)c1 (stereo not given in full) was read as FN deposition inh 3.0, rRNA inh HTS -19.6*, S100A4 inh HTS -0.7, miR-122 sensor -2.1, HIV Env fusion 5.4 and Vif imaging -6.8.
Cc1ccc(NC(=O)CN(C)C(=O)Cc2ccc(Cl)c(Cl)c2)cc1 was read as FN deposition inh -0.2, rRNA inh HTS -5.4, S100A4 inh HTS 18.3, HIV Env fusion 6.1 and Vif imaging -22.2.
Screening C[C@@H]1CN([C@H](C)CO)C(=O)c2cc(NC(=O)Cc3ccccc3)ccc2O[C@@H](C)CCCCO[C@H]1CN(C)Cc1ccc(C(F)(F)F)cc1 returned rRNA inh HTS 3.9, miR-122 sensor -30.7[16.7 µM] and HIV Env fusion 73.2*[16.7 µM].
CCC(C(=O)OCC(=O)c1c(N)n(CC(C)C)c(=O)n(C)c1=O)c1ccccc1 (stereo not given) was read as FN deposition inh -2.6, rRNA inh HTS -0.5, S100A4 inh HTS 4.9, miR-122 sensor -4.2, HIV Env fusion 60.3* and Vif imaging -15.1.
COc1ccc(-c2n(CC(=O)OC3CC(C)CCC3C(C)C)c3ccccc3[n+]2C)cc1 (stereo not given) was read as FN deposition inh 0.0, rRNA inh HTS 13.2, S100A4 inh HTS 4.3, HIV Env fusion -14.3 and Vif imaging -1.4.
For C[C@@H]1CN([C@H](C)CO)C(=O)c2cc(-c3cccc(F)c3)cnc2O[C@@H]1CN(C)C(=O)C1CC1 the results were rRNA inh HTS 6.2, miR-122 sensor -0.2[16.7 µM] and HIV Env fusion 8.1[16.7 µM].
COc1cccc(S(=O)(=O)N2CCCCN3[C@H](CO)[C@H](c4ccc(C5=CCCCC5)cc4)[C@H]3C2)c1 was read as rRNA inh HTS -31.6* and miR-122 sensor 0.8[16.7 µM].
Screening C/C(=N/NC(=O)C(O)(c1ccccc1)c1ccccc1)c1ccc([N+](=O)[O-])o1 returned rRNA inh HTS -34.6*, S100A4 inh HTS 5.7 and HIV Env fusion 8.9.
O=C(NCc1ccccc1C(F)(F)F)c1cccc2c1C(=O)c1ccc(N3CCOCC3)cc1S2(=O)=O was read as FN deposition inh -5.1, rRNA inh HTS 9.4, S100A4 inh HTS 2.4, miR-122 sensor 15.7, HIV Env fusion 23.4 and Vif imaging -2.6.
For C[C@H]1CCCCO[C@@H](CN(C)C(=O)Nc2ccc(C(F)(F)F)cc2)[C@@H](C)CN([C@@H](C)CO)C(=O)c2cc(N(C)C)ccc2O1 the results were rRNA inh HTS -2.4, S100A4 inh HTS 1.8, miR-122 sensor 12.1[16.7 µM] and HIV Env fusion 35.8[16.7 µM].
For Cc1cc(NC(=O)CSc2nccn2-c2cccc(C)c2C)no1 the results were FN deposition inh 3.8, rRNA inh HTS -27.9*, S100A4 inh HTS 0.0, HIV Env fusion -8.1 and Vif imaging -15.2.
COc1ccc(C(=O)Nc2ccc3nc(N4CCOCC4)sc3c2)cc1OC was read as FN deposition inh -6.7, rRNA inh HTS -3.3, S100A4 inh HTS -5.5, miR-122 sensor -1.0 and Vif imaging -2.4.
For O=[N+]([O-])c1ccc2[nH]c3nc4ccccc4nc3c2c1 the results were FN deposition inh -2.6, rRNA inh HTS 15.3, S100A4 inh HTS 11.6, miR-122 sensor 4.8, HIV Env fusion -15.4 and Vif imaging -0.1.
`Cc1cc(C)c(C#N)c(Sc2nc(C)c([N+](=O)[O-])c(C)c2C#N)n1` gave FN deposition inh 10.3, rRNA inh HTS 8.6, S100A4 inh HTS 3.9, HIV Env fusion -3.4 and Vif imaging -4.3.
`COc1ccc2c3c(n(C)c2c1)[C@@H](CO)N(C(C)=O)CC31CCN(S(=O)(=O)c2ccccc2)CC1` gave rRNA inh HTS -3.3 and S100A4 inh HTS 10.5.
